The source of these data is ChEMBL document CHEMBL1134621, “Discovery of 4-[(Z)-(4-bromophenyl)- (ethoxyimino)methyl]-1'-[(2,4-dimethyl-3- pyridinyl)carbonyl]-4'-methyl-1,4'- bipiperidine N-oxide (SCH 351125): an orally bioavailable human CCR5 antagonist for the treatment of HIV infection” (J Med Chem, 2001).

pIC50, pKi: −log10 of the molar value.

The nature of data set [1]: In vivo pharmacokinetic parameter, half-life (t1/2) was measured in rat after 10 mg/kg iv administration. In kind it is ADME, organism-based. Also noted: dose 10 mg/kg, route intravenous. In a few lines: (§1)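 Rat pharmacokinetics using the amorphous tartrate salt. Dosing was 10 mg/kg iv in 20% hydroxypropyl-β-cyclodextrin and 10 mg/kg po in 0.4% methylcellulose. […] Oral bioavailability was derived by comparing oral with iv exposure.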

Data set [2] is described as follows: In vivo pharmacokinetic parameter, Area under curve (AUC) was measured in monkey after 2 mg/kg iv administration. Particulars: simiiformes.
A short description of data set [3]: Oral bioavailability was evaluated in monkey at a dose of 2 mg/kg. Particulars: simiiformes, in vivo.
Data set [4] relates to Rattus norvegicus. Kind of data set: In vivo pharmacokinetic parameter, Area under curve (AUC) was measured in rat after 10 mg/kg iv administration. Format: ADME, organism-based. Details: dose 10 mg/kg, route intravenous. In a few lines:
as §1

For data set [5], the system named is Human immunodeficiency virus 1. Kind of data set: microbe, parasite or virus in culture. In kind it is functional, organism-based. As to conditions: Human immunodeficiency virus 1, U-87 MG.
Data set [6] has as its system Canis familiaris. Kind of data set: Oral bioavailability was evaluated in dog at a dose of 3 mg/kg. Particulars: in vivo.
The nature of data set [7]: In vivo pharmacokinetic parameter, half-life (t1/2) was measured in monkey after 2 mg/kg iv administration. Particulars: simiiformes.
Data set [8] concerns the target C-C chemokine receptor type 5 (Homo sapiens, UniProt P51681). Description: Inhibition of RANTES binding to C-C chemokine receptor type 5.
For data set [9], the system named is Canis familiaris. Description: In vivo pharmacokinetic parameter, Area under curve (AUC) was measured in dog after 1 mg/kg iv administration.
The nature of data set [10]: In vivo pharmacokinetic parameter, half-life (t1/2) was measured in dog after 1 mg/kg iv administration.
In data set [11] the test system is Rattus norvegicus. Description: Oral bioavailability was evaluated in rat at a dose of 10 mg/kg. In kind it is ADME, organism-based. As to conditions: in vivo. In a few lines: as §1
Data set [12] relates to Rattus norvegicus. Description: Area under curve (0-6 hr) value in rat at a concentration of 10 mg/kg after peroral administration. In kind it is ADME, organism-based. Details: time < 6 hr, dose 10 mg/kg, route oral. As to conditions: in vivo, po.
A short description of data set [13]: In vivo pharmacokinetic parameter, half-life (t1/2) was measured in dog after 1 mg/kg iv administration. This is another data set of the same source.
For data set [14], the system named is Rattus norvegicus. Kind of data set: Area under curve (0-6 hr) value in rat at a concentration of 10 mg/kg, peroral administration. Format: ADME, organism-based. Details: time < 6 hr, dose 10 mg/kg, route oral. As to conditions: in vivo, po.

Sequence of C-C chemokine receptor type 5 (P51681 whole entry): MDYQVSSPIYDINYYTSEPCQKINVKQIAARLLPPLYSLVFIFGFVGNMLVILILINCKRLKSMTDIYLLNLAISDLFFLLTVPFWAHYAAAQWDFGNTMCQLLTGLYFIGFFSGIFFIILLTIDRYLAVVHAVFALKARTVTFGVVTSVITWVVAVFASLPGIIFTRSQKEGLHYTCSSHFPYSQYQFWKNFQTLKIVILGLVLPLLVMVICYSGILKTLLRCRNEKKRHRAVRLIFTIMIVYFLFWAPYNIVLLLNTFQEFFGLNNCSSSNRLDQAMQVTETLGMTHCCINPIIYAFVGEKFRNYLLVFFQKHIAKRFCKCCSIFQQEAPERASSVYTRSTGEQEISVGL

In the case of `CCO/N=C(\c1ccc(Br)cc1)C1CCN(C2(C)CCN(C(=O)c3c(C)cc[n+]([O-])c3C)CC2)CC1` [ANCRIVIROC], the half-life (commonly the time needed for the level to fall by half in the phase considered) in [1] is 5 h; in data set [7], 6 h; in data set [10], 10 h; in data set [13], 10 h. Also, the AUC (usually the area under the concentration-time curve, a measure of exposure) was found to be 7400 ng·h/mL in data set [2], 13000 ng·h/mL in the data set on Rattus norvegicus [4] and 2800 ng·h/mL in the data set on Canis familiaris [9]. In addition, the results for the BA (in data set [3]; in the data set on Canis familiaris [6]; in the data set with Rattus norvegicus [11]) were 52%, 92% and 63%, respectively. The pIC50 (as a rule, the negative decadic logarithm of the IC50, by convention in mol/L) in data set [5] was 9.22. Also, the pKi (as a rule, the negative decadic logarithm of the Ki, by convention in mol/L) in [8] was 8.68. This molecule registered an AUC 0-6h in the data set with Rattus norvegicus [12] of 6500 ng·h/mL.
In turn, `COc1ccc(S(=O)(=O)c2ccc(CC3CCN(C4CCN(C(=O)c5ccc(F)c6ccccc56)CC4)CC3)cc2)cc1` showed a pKi in data set [8] of 7.18.
Molecule `CON=C(c1ccc(Br)cc1)C1CCN(C2(C)CCN(C(=O)c3c(C)cccc3C)CC2)CC1` had a pIC50 in data set [5] of 8.82. In the data set with Rattus norvegicus [12], this molecule yielded an AUC 0-6h of 2100 ng·h/mL.
`CO/N=C(\c1ccc(Br)cc1)C1CCN(C2(C)CCN(C(=O)c3c(C)ccnc3C)CC2)CC1`: the pIC50 in [5] is 9.30. The pKi in [8] was 8.96. In the data set on Rattus norvegicus [12], this molecule returned an AUC 0-6h of 1900 ng·h/mL.
`CCO/N=C(/c1ccc(Br)cc1)C1CCN(C2(C)CCN(C(=O)c3c(C)cccc3C)CC2)CC1` showed a pIC50 in [5] of 8.04. The molecule further gave a pKi in data set [8] of 7.32.
The molecule `CCO/N=C(\c1ccc(Br)cc1)C1CCN(C2(C)CCN(C(=O)c3c(C)cccc3C)CC2)CC1` showed a pIC50 in data set [5] of 8.89. Further, the pKi in [8] is 8.74. Further, the AUC 0-6h with Rattus norvegicus [12] was determined as 1000 ng·h/mL.
For `CO/N=C(/c1ccc(Br)cc1)C1CCN(C2CCN(C(=O)c3c(C)cccc3C)CC2)CC1`, in that order: 8.92, 8.70 and 1400 ng·h/mL.
In the case of `CO/N=C(\c1ccc(Br)cc1)C1CCN(C2(C)CCN(C(=O)c3c(C)cccc3O)CC2)CC1`, the pIC50 in data set [5] is 8.40. For the same molecule, the AUC 0-6h with Rattus norvegicus [12] amounted to 3000 ng·h/mL.
`CO/N=C(/c1ccc(Br)cc1)C1CCN(C2(C)CCN(C(=O)c3c(C)cccc3C)CC2)CC1` gave a pIC50 in data set [5] of 8.55. This molecule also gave a pKi in [8] of 7.60. The molecule also showed an AUC 0-6h in the data set on Rattus norvegicus [12] of 1200 ng·h/mL.
Take `Cc1cccc(C)c1C(=O)N1CCC(C)(N2CCC(Cc3ccc(Br)cc3)CC2)CC1`: the pIC50 in data set [5] was 8.00. The molecule further showed an AUC 0-6h in the data set with Rattus norvegicus [14] of 40 ng·h/mL. This molecule showed a pKi in [8] of 7.18.
As to `Cc1cccc(C)c1C(=O)N1CCC(C)(N2CCC(Nc3ccc(Br)cc3)CC2)CC1`, in [5], the pIC50 is 8.26. This molecule had an AUC 0-6h with Rattus norvegicus [12] of 150 ng·h/mL.
Turning to `CO/N=C(\c1ccc(Br)cc1)C1CCN(C2(C)CCN(C(=O)c3c(N)cccc3Cl)CC2)CC1`, the pIC50 in data set [5] is 9.22. For the same molecule, the pKi in data set [8] is 8.47. In addition, the AUC 0-6h with Rattus norvegicus [12] was determined as 610 ng·h/mL.
For `CCO/N=C(\c1ccc(Br)cc1)C1CCN(C2(C)CCN(C(=O)c3c(C)ccnc3C)CC2)CC1`, in that order: 9.70, 8.96 and 2100 ng·h/mL.
Turning to `CO/N=C(\c1ccc(Br)cc1)C1CCN(C2(C)CCN(C(=O)c3c(C)cc[n+]([O-])c3C)CC2)CC1`, the pIC50 in data set [5] is 8.25. The same molecule gave a pKi in data set [8] of 7.74. Also, the AUC 0-6h in the data set with Rattus norvegicus [12] is 2400 ng·h/mL.
For `Cc1cccc(C)c1C(=O)N1CCC(C)(N2CCC(C(=O)c3ccc(Br)cc3)CC2)CC1`, the pIC50 in [5] was 7.89. This molecule also showed a negative-log Ki (pKi) in data set [8] of 7.27.
`CO/N=C(\c1ccc(Br)cc1)C1CCN(C2(C)CCN(C(=O)c3c(C)cccc3N)CC2)CC1` showed a pIC50 in data set [5] of 9.30. In data set [8], the pKi was 8.35. Also, the AUC 0-6h in the data set with Rattus norvegicus [12] turned out to be 1300 ng·h/mL.
For `Cc1cccc(C)c1C(=O)N1CCC(C)(N2CCC(Oc3ccc(Br)cc3)CC2)CC1`, the pKi in [8] was 7.54.
